Assay results reported in PMC9257424 (The Journal of Biological Chemistry, 2022).
Entries after “also recorded” stand apart in the source; their conditions may differ.

Assays:
[1] = molecular target: T1, L. blandensis dGTPase (WT) (Leeuwenhoekiella blandensis, UniProt A3XHN1); assay: Enzyme-coupled dGTPase activity assay, WT enzyme; assay type: biochemical
T1 sequence (A3XHN1 3-442): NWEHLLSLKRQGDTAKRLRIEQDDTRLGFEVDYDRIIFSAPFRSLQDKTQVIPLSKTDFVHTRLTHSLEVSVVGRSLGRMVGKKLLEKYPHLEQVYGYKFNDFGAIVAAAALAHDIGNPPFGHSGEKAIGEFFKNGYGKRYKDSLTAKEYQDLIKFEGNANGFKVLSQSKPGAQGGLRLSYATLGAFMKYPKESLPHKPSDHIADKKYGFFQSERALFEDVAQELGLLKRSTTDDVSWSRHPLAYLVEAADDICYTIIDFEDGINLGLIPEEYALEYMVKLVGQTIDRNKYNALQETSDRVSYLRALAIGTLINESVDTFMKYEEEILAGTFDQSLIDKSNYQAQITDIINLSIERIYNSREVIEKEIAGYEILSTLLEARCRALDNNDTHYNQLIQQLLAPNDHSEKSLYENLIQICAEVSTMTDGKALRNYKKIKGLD

[2] = molecular target: T1, L. blandensis dGTPase (WT); assay: HPLC dGTPase activity assay, WT enzyme; assay type: biochemical; details: mixture of eight standard dNTPs and NTPs, 1 mM each, 1 h
[3] = molecular target: T2, L. blandensis dGTPase R28A (Leeuwenhoekiella blandensis, UniProt A3XHN1, R28A); assay: Enzyme-coupled dGTPase activity assay, R28A mutant; assay type: biochemical; details: dATP titration at 1 mM dGTP
T2 sequence (A3XHN1 3-442 R28A): T1 sequence (A3XHN1 3-442)
Outline: (§1)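 Variants of residues 3–442 were made by site-directed mutagenesis, expressed in E. coli BL21(DE3), and purified by Ni–NTA and size exclusion. dATP was serially diluted into buffer containing 1 mM dGTP (100 mM Tris pH 8, 5 mM MgCl2, 125 μM MnCl2, 5 mM phosphate). Reactions started with 1:1 addition of a 2× mix (~120 nM monomer, PNP, XOD). A297 was read at 25 °C, converted to v0/[E]t, and kcat,app versus dATP was Hill-fitted for K1/2.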

[4] = tested on: L. blandensis dGTPase R37A; assay: Enzyme-coupled dGTPase activity assay, R37A mutant; assay type: biochemical, Leeuwenhoekiella blandensis; details: dATP titration at 1 mM dGTP
Outline: as §1

[5] = molecular target: T3, L. blandensis dGTPase F40N (Leeuwenhoekiella blandensis, UniProt A3XHN1, F40N); assay: Enzyme-coupled dGTPase activity assay, F40N mutant; assay type: biochemical; details: dATP titration at 1 mM dGTP
T3 sequence (A3XHN1 3-442 F40N): T1 sequence (A3XHN1 3-442)
Outline: as §1

[6] = molecular target: T4, L. blandensis dGTPase V74Q (Leeuwenhoekiella blandensis, UniProt A3XHN1, V74Q); assay: Enzyme-coupled dGTPase activity assay, V74Q mutant; assay type: biochemical
T4 sequence (A3XHN1 3-442 V74Q): T1 sequence (A3XHN1 3-442)
Outline: as §1

[7] = molecular target: Leeuwenhoekiella blandensis MED217 dGTPase (SAMHD1 homolog), wild type, residues 3 to 442 (Leeuwenhoekiella blandensis MED217); assay: cryo-EM structure
[8] = molecular target: Leeuwenhoekiella blandensis MED217 dGTPase (SAMHD1 homolog), wild type, residues 3 to 442 (Leeuwenhoekiella blandensis MED217); assay: crystal structure

Row | stoichiometry N [7] | stoichiometry N [8] | Compound | EC50 [1] [µM] | increase of dGTPase kcat by dATP ([1]; WT, 500 µM dATP versus dGTP-only) [%] | fold activation of turnover rate by dATP ([1]; WT, calculated with n^H = 2, dGTP concentration at saturation) [fold] | fold activation of turnover rate by dATP ([1]; WT, calculated with n^H = 2, dGTP less than ~160 µM) | n^H (Hill coefficient) of activation by dATP ([1]; WT, dATP titration at 1 mM dGTP) | hydrolysis as substrate [2] | activation by dATP [3] | activation by dATP [4] | activation by dATP [5] | EC50 [6] [µM]
1 |  |  | Nc1ncnc2c1ncn2[C@H]1C[C@H](O)[C@@H](COP(=O)(O)OP(=O)(O)OP(=O)(O)O)O1 [dATP] | 36 ± 3 | ~50 | ~1.6 | more than threefold | 1.3 ± 0.1 | not used as a substrate | eliminate activation by dATP; also recorded: not activated by dATP | eliminate activation by dATP; also recorded: not activated by dATP | eliminated allosteric activation by dATP | 180 ± 16
2 | 6 | 6 | Leeuwenhoekiella blandensis MED217 dGTPase (SAMHD1 homolog), wild type, residues 3 to 442 (enzyme) |  |  |  |  |  |  |  |  |  | 
